Compounds with a hit are over-represented: about 1.8% of the library has one in this group of screens.
B2AR ag: beta2AR agonists driving receptor internalization, primary screen, cell-based, FAP fluorogen, flow cytometry; Am2.2-beta2AR cells; Beta-2 adrenergic receptor (Homo sapiens), P07550; AID 504454, 2011; 340,000 compounds, 0.43% hits; response, % (test concentration not listed);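 active means response above a set limit, near 3 SD of response in nonfluorescent compounds, cut at about 42% in these data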
APJ antag: antagonists of human apelin receptor APJ, primary screen, CHO-K1 cells, beta-arrestin complementation, luminescence | P35414 | inhibition, % at 20 µM | 330,000 compounds, 0.32% hits | AID 2521, 2010;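 active means inhibition above about 40% at 20 µM, limit read from the data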;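 further: cells challenged with 10 nM apelin-13 agonist together with compound; plate controls were apelin-13 plus DMSO wells for no effect and DMSO wells lacking apelin-13 for full effect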
Target sequence (P35414 whole entry, looked up): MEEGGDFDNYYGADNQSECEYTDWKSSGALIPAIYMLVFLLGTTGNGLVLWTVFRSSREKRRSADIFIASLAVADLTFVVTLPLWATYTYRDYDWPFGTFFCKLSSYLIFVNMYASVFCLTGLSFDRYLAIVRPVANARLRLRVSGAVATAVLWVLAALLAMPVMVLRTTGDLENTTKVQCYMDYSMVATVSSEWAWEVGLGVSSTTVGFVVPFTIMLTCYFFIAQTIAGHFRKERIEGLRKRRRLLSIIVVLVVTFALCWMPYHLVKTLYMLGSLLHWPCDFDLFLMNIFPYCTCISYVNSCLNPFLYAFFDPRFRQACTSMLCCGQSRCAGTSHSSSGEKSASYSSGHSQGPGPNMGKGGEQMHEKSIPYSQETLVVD
CXCR6 inh: CXCR6 receptor inhibitors, primary screen, cell-based, beta-arrestin, luminescence, CHO-K1 PathHunter, 1536-well. C-X-C chemokine receptor type 6 (Homo sapiens), O00574. inhibition, % at 20 µM. 360,000 compounds, 0.36% hits; in the data active means inhibition above about 34%, passing the limit was not always enough;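 further: antagonist mode with CXCL16 agonist at 10 nM final; 0% = 10 nM CXCL16 with DMSO and 100% = unstimulated wells without agonist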
CCR6 antagonist: CCR6 receptor antagonists, primary screen, cell-based, CHO-K1, luminescence, beta-arrestin, uHTS; C-C chemokine receptor type 6 (Homo sapiens), P51684; CHO-K1 CCR6 PathHunter beta-arrestin, CCL20-stimulated; inhibition, % at 20 µM; 340,000 compounds, 0.49% hits; AID 493098, 2011;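 active means compounds whose inhibition of the agonist-driven luminescence signal at 20 µM reaches about 50%, limit read from the data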;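 further: cells stimulated with CCL20 at 14 nM final; plate controls were DMSO with CCL20 for no effect and DMSO without agonist for full effect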
EBI2 antag: EBI2 receptor antagonists, beta-arrestin recruitment, primary screen, cell-based, luminescence, 7a,25-OHC stimulation, uHTS. G-protein coupled receptor 183 (Homo sapiens), P32249. 7a,25-OHC stimulated. inhibition, % at 5 µM. 360,000 compounds, 0.81% hits. AID 651636, 2012; in the data active means inhibition above about 38%;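 further: enzyme fragment complementation signal reports receptor beta-arrestin coupling in cells; 0% = agonist plus DMSO wells and 100% = wells without agonist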
APJ ag: agonists of human apelin receptor APJ, primary screen, CHO-K1 cells, PathHunter beta-arrestin, luminescence; 0% DMSO wells, 100% apelin; activation, % at 20 µM; 330,000 compounds, 0.11% hits; AID 2520, 2010;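 active means activation more than six SD over the plate average, tested at 20 µM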;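 further: 0% = DMSO alone and 100% = apelin-13 at 10 nM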
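system = engineered CHO-K1 APJ arrestin reporter cells | input = 1000 cells per well | timing = overnight seeding, 90 min compound at 25 °C, 1 h detection | measured by = enzyme-fragment complementation luminescence | read-out = beta-arrestin recruitment to APJ as agonist activity, luminescent signal | control set = negative DMSO alone, positive Apelin-13 at 10 nM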
CXCR6 confirm: CXCR6 receptor antagonists, confirmation, cell-based, single concentration, beta-arrestin, luminescence. CHO-K1 CXCR6 PathHunter beta-arrestin. 700 compounds, 65% hits. inhibition, % at 20 µM. shares compounds with CXCR6 inh;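 active means mean inhibition over four retests above 40%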;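 further: receptor stimulated with 10 nM CXCL16 agonist; beta-galactosidase fragment complementation upon beta-arrestin recruitment to receptor; plate controls were CXCL16 plus DMSO for no effect and DMSO without CXCL16 for full effect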
The depositor's hits bear a star.

What do the screens show for `COc1cc2ccccc2cc1C(=O)N1CCN(c2ccccn2)CC1`?
B2AR ag: 10; APJ antag: 22; CXCR6 inh: -4; CCR6 antagonist: 7; EBI2 antag: 37; APJ ag: 1

What do the screens show for `O=C(/C=C/c1c(Cl)cccc1Cl)N1CCN(c2ncccn2)CC1`?
B2AR ag: -15; APJ antag: 19; CXCR6 inh: 5; CCR6 antagonist: -2; EBI2 antag: 7; APJ ag: -1

Results for Cc1sc(/C=C2\C(=O)ON=C2c2ccccc2)cc1Br ?
APJ antag: 2; APJ ag: -3

What do the screens show for `COc1cccc(NC(=O)c2ccc3nc(C)c(N(C)Cc4ccc(NC(C)=O)cc4)n3c2)c1`?
CXCR6 inh: -1; EBI2 antag: 3

What do the screens show for `Cc1ccc([N+](=O)[O-])cc1N(CC(=O)NC1CCCC1)S(C)(=O)=O`?
B2AR ag: 5; APJ antag: 0; CXCR6 inh: 4; CCR6 antagonist: 11; EBI2 antag: -3; APJ ag: 1

How did CCOC(=O)[C@]12CCCC=C1N(Cc1cccc3ccccc13)C(=O)[C@H](CC(=O)N1CCOCC1)C2 do in these assays?
CXCR6 inh: 2; EBI2 antag: -2

What do the screens show for `COCCCn1c(N)c(-c2nc3ccccc3n2C)c2nc3ccccc3nc21`?
B2AR ag: 10; APJ antag: 5; CXCR6 inh: 43*; EBI2 antag: 5; APJ ag: -8; CXCR6 confirm: 65*

What do the screens show for `O=C(COc1ccc(Br)cc1)N1CCCCCC1`?
B2AR ag: -12; APJ antag: -15; CXCR6 inh: 3; CCR6 antagonist: -11; EBI2 antag: 43; APJ ag: -3

How did Clc1ccc(-c2nc3c4ccccc4ccn3c2Cc2ccccc2)cc1 do in these assays?
CXCR6 inh: 44*; EBI2 antag: 11; CXCR6 confirm: 10

How did Cc1cc(C)c(S(=O)(=O)N(CC(=O)O)CC(=O)O)c(C)c1 do in these assays?
B2AR ag: 1; APJ antag: 1; CXCR6 inh: -2; CCR6 antagonist: -12; EBI2 antag: -4; APJ ag: -1

Results for COc1cc(C=C2C(=O)c3ccccc3C2=O)cc(OC)c1 ?
B2AR ag: 2; APJ antag: 3; CXCR6 inh: 4; CCR6 antagonist: 18; EBI2 antag: -1; APJ ag: -1

How did CCC1=NN(C(=O)c2ccc(Br)cc2)C(O)(c2ccccc2)C1 (centres undefined) do in these assays?
B2AR ag: 10; APJ antag: 30; CXCR6 inh: 48*; CCR6 antagonist: 73*; EBI2 antag: 16; APJ ag: -5; CXCR6 confirm: 34

How did CC(C)NC(=O)C1(C#N)C=C1c1ccccc1 (centres undefined) do in these assays?
CXCR6 inh: -12; EBI2 antag: -11

What do the screens show for `O=C(Nc1nccs1)c1sc2cc(Cl)ccc2c1Cl`?
B2AR ag: -1; APJ antag: 31; CXCR6 inh: 67*; CCR6 antagonist: 73*; EBI2 antag: 16; APJ ag: -6; CXCR6 confirm: 76*

What do the screens show for `CCOc1cc(CNCCO)c(Cl)cc1OCC(=O)NCCc1ccccc1`?
B2AR ag: 2; APJ antag: -7; CXCR6 inh: 71*; CCR6 antagonist: -6; EBI2 antag: 8; APJ ag: -1; CXCR6 confirm: 13

What do the screens show for `CC(=O)Nc1ccc2c(c1)Cc1cc(N3C(=O)C=CC3=O)ccc1-2`?
B2AR ag: 44*; CXCR6 inh: 99*; CCR6 antagonist: 115*; EBI2 antag: 25; CXCR6 confirm: 72*

What do the screens show for `CCN1/C(=C/C=C/C=C/c2sc3ccccc3[n+]2CC)Sc2ccccc21`?
APJ antag: 37; APJ ag: 0

What do the screens show for `O=C(c1ccc(Cl)c(S(=O)(=O)NCc2cccnc2)c1)N1CCCC1`?
B2AR ag: -3; APJ antag: -12; CXCR6 inh: -8; CCR6 antagonist: 12; EBI2 antag: -2; APJ ag: -1

What do the screens show for `O=C(COC(=O)Cc1n[nH]c(=O)c2ccccc12)Nc1ccc(Cl)cn1`?
B2AR ag: -2; APJ antag: -20; CXCR6 inh: -1; CCR6 antagonist: -3; EBI2 antag: 10; APJ ag: -4

What do the screens show for `CCc1cc(-c2n[nH]c(C)c2Oc2ccc(C(C)C)cc2)c(O)cc1O`?
B2AR ag: 1; APJ antag: -11; CXCR6 inh: -13; CCR6 antagonist: -18; EBI2 antag: 4; APJ ag: -1

Results for C=C1C(=O)[C@]23C[C@H]1CCC2[C@@]1(C)C(C[C@@H]3O)[C@](C)(C(=O)OC)CC[C@@H]1OC(C)=O (some centres undefined) ?
CXCR6 inh: 69*; EBI2 antag: 80*; CXCR6 confirm: 89*

What do the screens show for `COCCNC(=O)C1(C)CCCN(CC(=O)c2ccc(OC)cc2)C1` (centres undefined)?
CXCR6 inh: 5; EBI2 antag: 5

What do the screens show for `C/C(=C\C(=O)c1ccccc1)NNC(=O)c1ccc(Cl)cc1`?
B2AR ag: -1; APJ antag: 27; CXCR6 inh: 46*; CCR6 antagonist: 55*; EBI2 antag: 2; APJ ag: -5; CXCR6 confirm: 6

Results for CC1(c2nc3ccccc3[nH]2)c2ccccc2C(=O)N1Cc1ccccn1 (centres undefined) ?
CXCR6 inh: 0; EBI2 antag: 0

What do the screens show for `CCCc1cc(=O)oc2cc(OC(=O)CN3C(=O)NC4(CCCC4)C3=O)ccc12`?
B2AR ag: 9; APJ antag: 8; CXCR6 inh: 46*; CCR6 antagonist: 67*; EBI2 antag: 28; APJ ag: -10; CXCR6 confirm: 40

Results for COc1cc(S(=O)(=O)NC2CCCC2)c(OC)cc1Cl ?
B2AR ag: -3; APJ antag: 7; CXCR6 inh: 46*; CCR6 antagonist: 9; EBI2 antag: -10; APJ ag: -1; CXCR6 confirm: 5

What do the screens show for `CN(CCOc1ccc(Cl)cc1)C(=O)C1CCN(C(=O)c2ccc(F)cc2)CC1`?
B2AR ag: 3; APJ antag: 11; CXCR6 inh: 6; CCR6 antagonist: 16; EBI2 antag: 32; APJ ag: -9

Source: PubChem (several laboratories)
